≈ marks a conversion by molar mass, not a printed value.
Assays:
Enterococcus faecalis = experiment: Antibacterial activity against Enterococcus faecalis ATCC 29212 after 16 to 22 hrs by broth dilution method; format: functional
How it was run: (§1)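 Broth microdilution per the CLSI approved standard (sixth edition), using two-fold serial dilutions of compound in Mueller–Hinton broth. Stocks at 5 mg/ml in DMF. Inoculum came from a direct colony suspension adjusted by turbidity to about 5 × 10⁴ CFU/well final. Trays were incubated at 35 °C for 16–22 h. MIC is the lowest concentration completely inhibiting growth (99% inhibition).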

Staphylococcus aureus = experiment: Antibacterial activity against Staphylococcus aureus ATCC 29213 after 16 to 22 hrs by broth microdilution method; format: functional; how it was run: as §1
Escherichia coli = experiment: Antibacterial activity against Escherichia coli ATCC 25922 after 16 to 22 hrs by broth dilution method; format: functional; how it was run: as §1
Streptococcus pyogenes [1] = experiment: Antibacterial activity against inducible macrolide-lincosamide-streptogramin-resistant Streptococcus pyogenes 16 to 22 hrs by broth microdilution method; format: functional
How it was run: (§2)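 Two-fold serial dilutions in microdilution trays, following the CLSI dilution standard for aerobic bacteria. Medium was Mueller–Hinton broth with 5% horse serum for streptococci. Stocks were made at 5 mg/ml in DMF. Inoculum came from a direct colony suspension adjusted by turbidity to about 5 × 10⁴ CFU/well final. Incubation was at 35 °C for 16–22 h. MIC is the lowest concentration completely inhibiting growth (99% inhibition).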

Streptococcus pyogenes [2] = experiment: Antibacterial activity against efflux-mediated macrolide-resistance Streptococcus pyogenes after 16 to 22 hrs by broth microdilution method; format: functional; how it was run: as §2
Streptococcus pneumoniae [3] = experiment: Antibacterial activity against erythromycin-susceptible Streptococcus pneumoniae after 16 to 22 hrs by broth microdilution method; format: functional
How it was run: (§3)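 Streptococci tested by CLSI broth microdilution in Mueller–Hinton broth with 5% horse serum, using two-fold serial dilutions. Compounds were dissolved in DMF at 5 mg/ml (stock). Inoculum was a turbidity-adjusted direct colony suspension giving about 5 × 10⁴ CFU/well. Trays were held at 35 °C for 16–22 h. MIC is the lowest concentration completely inhibiting growth (99%).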

Haemophilus influenzae = experiment: Antibacterial activity against Haemophilus influenzae ATCC 49247 after 16 to 22 hrs by broth dilution method; format: functional
How it was run: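 Microdilution trays following the CLSI standard, with two-fold serial dilutions in supplemented broth suited to H. influenzae. DMF stocks at 5 mg/ml. Inoculum prepared from a turbidity-adjusted direct colony suspension to about 5 × 10⁴ CFU/well final. Incubated at 35 °C for 16–22 h. MIC is the lowest concentration giving complete (99%) growth inhibition.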

Moraxella catarrhalis = experiment: Antibacterial activity against Moraxella catarrhalis ATCC 23246 after 16 to 22 hrs by broth dilution method; format: functional; how it was run: as §1
Streptococcus pneumoniae [4] = experiment: Antibacterial activity against constitutive macrolide-lincosamide-streptogramin-resistant Streptococcus pneumoniae after 16 to 22 hrs by broth microdilution method; format: functional; how it was run: as §2
Streptococcus pyogenes [5] = experiment: Antibacterial activity against erythromycin-susceptible Streptococcus pyogenes after 16 to 22 hrs by broth microdilution method; format: functional; how it was run: as §3
Streptococcus pneumoniae [6] = experiment: Antibacterial activity against efflux-mediated macrolide-resistant Streptococcus pneumoniae after 16 to 22 hrs by broth microdilution method; format: functional; how it was run: as §2
[7] = Chemical stability in 0.01 M artificial gastric juice assessed as half life at 37 degC; format: physicochemical
How it was run: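 Acid degradation followed as pseudo-first-order kinetics. Rate constants came from an exponential fit of reactant concentration versus time, and t1/2 was calculated from k.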

Row | SMILES | MIC (Enterococcus faecalis) [µg/mL] | MIC (Staphylococcus aureus) [µg/mL] | MIC (Escherichia coli) [µg/mL] | MIC (Streptococcus pyogenes [1]) [µg/mL] | MIC (Streptococcus pyogenes [2]) [µg/mL] | MIC (Streptococcus pneumoniae [3]) [µg/mL] | MIC (Haemophilus influenzae) [µg/mL] | MIC (Moraxella catarrhalis) [µg/mL] | MIC (Streptococcus pneumoniae [4]) [µg/mL] | MIC (Streptococcus pyogenes [5]) [µg/mL] | MIC (Streptococcus pneumoniae [6]) [µg/mL] | half-life [7] [h]
1 | CC[C@H]1OC(=O)[C@H](C)[C@@H](O[C@H]2C[C@@](C)(OC)[C@@H](O)[C@H](C)O2)[C@H](C)[C@@H](O[C@@H]2O[C@H](C)C[C@H](N(C)C)[C@H]2O)[C@](C)(O)C[C@@H](C)CN(CCCN(CCC#N)C(=S)NCCc2ccccc2)[C@H](C)[C@@H](O)[C@]1(C)O | 32 (≈ 31.7 µM) | 1 (≈ 0.992 µM) | 16 (≈ 15.9 µM) | 8 (≈ 7.93 µM) | 16 (≈ 15.9 µM) | ≤ 0.125 | 4 (≈ 3.97 µM) | 2 (≈ 1.98 µM) | 64 (≈ 63.5 µM) | ≤ 0.125 | 32 (≈ 31.7 µM) | 
2 | CC[C@H]1OC(=O)[C@H](C)[C@@H](O[C@H]2C[C@@](C)(OC)[C@@H](O)[C@H](C)O2)[C@H](C)[C@@H](O[C@@H]2O[C@H](C)C[C@H](N(C)C)[C@H]2O)[C@](C)(O)C[C@@H](C)CN(CCCNC(=S)Nc2ccccc2)[C@H](C)[C@@H](O)[C@]1(C)O | 8 (≈ 8.63 µM) | 0.5 (≈ 0.539 µM) | 8 (≈ 8.63 µM) | 8 (≈ 8.63 µM) | 16 (≈ 17.3 µM) | ≤ 0.125 | 4 (≈ 4.31 µM) | 2 (≈ 2.16 µM) | > 64 | ≤ 0.125 | 16 (≈ 17.3 µM) | 
3 | CC[C@H]1OC(=O)[C@H](C)[C@@H](O[C@H]2C[C@@](C)(OC)[C@@H](O)[C@H](C)O2)[C@H](C)[C@@H](O[C@@H]2O[C@H](C)C[C@H](N(C)C)[C@H]2O)[C@](C)(O)C[C@@H](C)CN(CCCN(CCC#N)C(=O)Nc2cccc3ccccc23)[C@H](C)[C@@H](O)[C@]1(C)O | 16 (≈ 15.8 µM) | 1 (≈ 0.986 µM) | 8 (≈ 7.89 µM) | 8 (≈ 7.89 µM) | 8 (≈ 7.89 µM) | ≤ 0.125 | 4 (≈ 3.94 µM) | 0.5 (≈ 0.493 µM) | 64 (≈ 63.1 µM) | ≤ 0.125 | 16 (≈ 15.8 µM) | 1.8
4 | CC[C@H]1OC(=O)[C@H](C)[C@@H](O[C@H]2C[C@@](C)(OC)[C@@H](O)[C@H](C)O2)[C@H](C)[C@@H](O[C@@H]2O[C@H](C)C[C@H](N(C)C)[C@H]2O)[C@](C)(O)C[C@@H](C)CN(CCCNC(=O)NC(C)c2cccc3ccccc23)[C@H](C)[C@@H](O)[C@]1(C)O (stereo partly drawn) | 8 (≈ 8.09 µM) | 1 (≈ 1.01 µM) | 32 (≈ 32.3 µM) | 2 (≈ 2.02 µM) | 8 (≈ 8.09 µM) | ≤ 0.125 | 2 (≈ 2.02 µM) | 0.25 (≈ 0.253 µM) | 16 (≈ 16.2 µM) | ≤ 0.125 | 16 (≈ 16.2 µM) | 
5 | CC[C@H]1OC(=O)[C@H](C)[C@@H](O[C@H]2C[C@@](C)(OC)[C@@H](O)[C@H](C)O2)[C@H](C)[C@@H](O[C@@H]2O[C@H](C)C[C@H](N(C)C)[C@H]2O)[C@](C)(O)C[C@@H](C)CN(CCCNC(=O)Nc2ccc3ccccc3c2)[C@H](C)[C@@H](O)[C@]1(C)O | 8 (≈ 8.32 µM) | 1 (≈ 1.04 µM) | 16 (≈ 16.6 µM) | 2 (≈ 2.08 µM) | 4 (≈ 4.16 µM) | ≤ 0.125 | 2 (≈ 2.08 µM) | 0.25 (≈ 0.26 µM) | 16 (≈ 16.6 µM) | ≤ 0.125 | 4 (≈ 4.16 µM) | 
6 | CC[C@H]1OC(=O)[C@H](C)[C@@H](O[C@H]2C[C@@](C)(OC)[C@@H](O)[C@H](C)O2)[C@H](C)[C@@H](O[C@@H]2O[C@H](C)C[C@H](N(C)C)[C@H]2O)[C@](C)(O)C[C@@H](C)CN(CCCNC(=S)NCCCc2ccccc2)[C@H](C)[C@@H](O)[C@]1(C)O | 16 (≈ 16.5 µM) | 0.5 (≈ 0.516 µM) | 16 (≈ 16.5 µM) | 4 (≈ 4.13 µM) | 4 (≈ 4.13 µM) | ≤ 0.125 | 2 (≈ 2.06 µM) | 1 (≈ 1.03 µM) | > 64 | ≤ 0.125 | 8 (≈ 8.25 µM) | 
7 | CC[C@H]1OC(=O)[C@H](C)[C@@H](O[C@H]2C[C@@](C)(OC)[C@@H](O)[C@H](C)O2)[C@H](C)[C@@H](O[C@@H]2O[C@H](C)C[C@H](N(C)C)[C@H]2O)[C@](C)(O)C[C@@H](C)CN(CCCNC(=O)NCCc2ccccc2)[C@H](C)[C@@H](O)[C@]1(C)O | 16 (≈ 17 µM) | 1 (≈ 1.06 µM) | 16 (≈ 17 µM) | 8 (≈ 8.52 µM) | 32 (≈ 34.1 µM) | ≤ 0.125 | 16 (≈ 17 µM) | 2 (≈ 2.13 µM) | > 64 | ≤ 0.125 | 32 (≈ 34.1 µM) | 
8 | CC[C@H]1OC(=O)[C@H](C)[C@@H](O[C@H]2C[C@@](C)(OC)[C@@H](O)[C@H](C)O2)[C@H](C)[C@@H](O[C@@H]2O[C@H](C)C[C@H](N(C)C)[C@H]2O)[C@](C)(O)C[C@@H](C)CN(CCCNC(=O)NCc2ccccc2)[C@H](C)[C@@H](O)[C@]1(C)O | 16 (≈ 17.3 µM) | 0.5 (≈ 0.54 µM) | 8 (≈ 8.65 µM) | 4 (≈ 4.32 µM) | 8 (≈ 8.65 µM) | ≤ 0.125 | 2 (≈ 2.16 µM) | 1 (≈ 1.08 µM) | > 64 | ≤ 0.125 | 16 (≈ 17.3 µM) | 
9 | CC[C@H]1OC(=O)[C@H](C)[C@@H](O[C@H]2C[C@@](C)(OC)[C@@H](O)[C@H](C)O2)[C@H](C)[C@@H](O[C@@H]2O[C@H](C)C[C@H](N(C)C)[C@H]2O)[C@](C)(O)C[C@@H](C)CN(CCCNC(=O)Nc2cccc3ccccc23)[C@H](C)[C@@H](O)[C@]1(C)O | 4 (≈ 4.16 µM) | 0.5 (≈ 0.52 µM) | 8 (≈ 8.32 µM) | 2 (≈ 2.08 µM) | 4 (≈ 4.16 µM) | ≤ 0.125 | 1 (≈ 1.04 µM) | 0.5 (≈ 0.52 µM) | > 64 | ≤ 0.125 | 4 (≈ 4.16 µM) | 1.98
10 | CC[C@H]1OC(=O)[C@H](C)[C@@H](O[C@H]2C[C@@](C)(OC)[C@@H](O)[C@H](C)O2)[C@H](C)[C@@H](O[C@@H]2O[C@H](C)C[C@H](N(C)C)[C@H]2O)[C@](C)(O)C[C@@H](C)CN(CCCNC(=S)Nc2cccc3ccccc23)[C@H](C)[C@@H](O)[C@]1(C)O | 8 (≈ 8.19 µM) | 1 (≈ 1.02 µM) | 8 (≈ 8.19 µM) | 4 (≈ 4.09 µM) | 4 (≈ 4.09 µM) | ≤ 0.125 | 2 (≈ 2.05 µM) | 1 (≈ 1.02 µM) | > 64 | ≤ 0.125 | 4 (≈ 4.09 µM) | 
11 | CC[C@H]1OC(=O)[C@H](C)[C@@H](O[C@H]2C[C@@](C)(OC)[C@@H](O)[C@H](C)O2)[C@H](C)[C@@H](O[C@@H]2O[C@H](C)C[C@H](N(C)C)[C@H]2O)[C@](C)(O)C[C@@H](C)CN(CCCN(CCC#N)C(=S)Nc2cccc3ccccc23)[C@H](C)[C@@H](O)[C@]1(C)O | 32 (≈ 31.1 µM) | 4 (≈ 3.88 µM) | 8 (≈ 7.76 µM) | 32 (≈ 31.1 µM) | 32 (≈ 31.1 µM) | ≤ 0.125 | 8 (≈ 7.76 µM) | 4 (≈ 3.88 µM) | 64 (≈ 62.1 µM) | ≤ 0.125 | 16 (≈ 15.5 µM) | 

Source: ChEMBL document CHEMBL1153576, “Novel ureas and thioureas of 15-membered azalides with antibacterial activity against key respiratory pathogens” (Eur J Med Chem, 2009)
